Results reported in paper PMC5947295 (Clinical Pharmacology in Drug Development, 2018).
Like-named read-outs stand apart in the source and are kept apart here.

How the values were obtained:
[1] = phase 2, small number of subjects; cited from earlier work
[2] = single oral dose of [14C]‐lanabecestat; cited from earlier work
[3] = system: plasma and CSF Aβ peptides; settings: once‐weekly (70‐mg) dosing schedule; cited from earlier work
BACE1 [4] = settings: read-out: In vitro 50% inhibitory concentration (IC50) for BACE1; cited from earlier work
Caco‐2 = settings: cited from earlier work
plasma Aβ peptides = settings: single dose at the highest dose studied, SAD study; cited from earlier work
[5] = Safety and tolerability monitoring in the crossover study; assay type: in vivo, human; settings: healthy subjects
Method in brief: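 Single oral 50 mg dose on days 1, 8 and 15 as 10 mL solution (5 mg/mL), tablet A or tablet B, with 7–10-day washout. Dosed after an overnight fast with 240 mL water, fasted to 4 h postdose. AEs, hematology, chemistry (ALT, AST, ALP), urinalysis, vitals, ECG, physical/neurological examination and C-SSRS were monitored throughout.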

BACE1 [6] = settings: in vitro; cited from earlier work
[7] = Phase 1 randomized 3-period crossover relative bioavailability study, plasma PK; assay type: in vivo; settings: both, human, po, 50 mg
[8] = system: plasma, cerebrospinal fluid (CSF), and brain Aβ1–40, Aβ1–42, and sAPPβ concentrations; settings: mouse; cited from earlier work
Caco-2 permeability = assay type: in vitro ADME; settings: human
[9] = cited from earlier work; for Cmax: single 150‐mg dose
[10] = elderly healthy subjects and patients with mild to moderate AD, up to 750 mg single dose or 150 mg multiple dose; cited from earlier work
[11] = system: plasma, cerebrospinal fluid (CSF), and brain Aβ1–40, Aβ1–42, and sAPPβ concentrations; settings: guinea pig; cited from earlier work
[12] = system: plasma, cerebrospinal fluid (CSF), and brain Aβ1–40, Aβ1–42, and sAPPβ concentrations; settings: dog; cited from earlier work
[13] = single 50 mg dose, safety set n = 16

## NC1=N[C@@]2(c3cc(NC(=O)c4ccc(F)cn4)ccc3F)COC[C@H]2CS1 [LY2886721]
[1]
  Liver safety finding that terminated clinical development: elevations in circulating liver‐enzyme activity

## CC#Cc1cncc(-c2ccc3c(c2)[C@@]2(N=C(C)C(N)=N2)[C@]2(CC[C@H](OC)CC2)C3)c1 [lanabecestat, [1r,1′R,4R]‐4‐methoxy‐5″‐methyl‐6′‐[5‐(prop‐1‐yn‐1‐yl)pyridin‐3‐yl]‐3′H‐dispiro[cyclohexane‐1,2′‐indene‐1′,2″‐imidazol]‐4″‐amine]
[2]
  Radioactive dose recovered in feces: 74%
  Radioactive dose recovered in urine: 25%
[3]
  Suppression of plasma and CSF Aβ peptides: prolonged suppression
BACE1 [4]
  IC50: 0.6 nM
Caco‐2
  Mean Caco‐2 apical‐to‐basolateral Papp permeability: 34.8 × 10^‐6 cm/s
Plasma Aβ peptides
  Duration of suppression of plasma Aβ peptides: up to 3 weeks
[5]; single 50 mg dose as solution or tablet
  Tolerability: well tolerated
[5]; single 50 mg dose
  Severity of adverse events: mild
[5]; single 50 mg dose, 16 subjects
  Subjects reporting adverse events: 37.5%
[5]; [13]
  Number of subjects with ≥1 TEAE: 6 (37.5) n (%)
  TEAE: Dizziness: 1 (6.3) n (%)
  TEAE: Dry skin: 2 (12.5) n (%)
  TEAE: Headache: 2 (12.5) n (%)
  TEAE: URTI: 1 (6.3) n (%)
[5]; single 50 mg doses
  Changes in liver‐related clinical chemistry parameters: no significant changes
BACE1 [6]
  Off‐rate from BACE1, half‐life: approximately 9 hours
[7]
  half-life: ~16 h
[8]
  Plasma, CSF and brain Aβ1–40, Aβ1–42 and sAPPβ concentrations: robustly reduced
Caco-2 permeability
  Papp: > 10 ×10⁻⁶ cm/s
[9]; fasted
  Cmax: 701 ng/mL
[9]; fed
  Cmax: 499 ng/mL
[9]; food intake
  Effect of food intake on AUC: minimal effect
  tmax with food intake (later tmax): ~2 h
[10]
  Safety and tolerability: no safety or tolerability concerns
[11]
  Plasma, CSF and brain Aβ1–40, Aβ1–42 and sAPPβ concentrations: robustly reduced
[12]
  Plasma, CSF and brain Aβ1–40, Aβ1–42 and sAPPβ concentrations: robustly reduced
